FN deposit inh: inhibitors of fibronectin matrix deposition, primary screen, AH1F cells, Alexa488-fibronectin fluorescence, plate reader. AH1F fibroblasts, overnight. inhibition, % at 12.6 µM. 350,000 compounds, 0.086% hits. AID 743247, 2014;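 active = mean inhibition across replicates of 30% or more, regardless of how many single replicates reach that level; inconclusive = mean under 30% yet at least half of replicates reach 30%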;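 also: positive control wells lacked labelled fibronectin entirely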
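Material: AH1F fibroblast monolayer depositing Alexa488-labelled fibronectin into matrix | Input: 10000 AH1F cells/well | Medium: DMEM plus 2% serum, read in PBS | Reagent: Alexa488-fibronectin, 24 nM final in well | Compound dosing: One dose per compound, pinned | Schedule: 1 h adhesion, overnight exposure | Measured by: Fluorescence at 485 nm excitation, 525 nm emission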
EWS-Fli inh: EWS/Fli-driven NR0B1 reporter inhibitors, primary screen, A673 cells, NR0B1 luciferase, luminescence, MLPCN library; viability-normalised; inhibition, % at 12.6 µM; 350,000 compounds, 0.67% hits; AID 651661, 2012;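 active = mean inhibition of at least 50% after viability correction, with every replicate also passing that limit; inconclusive = mean reaches 50% but only one of two replicates passes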;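 also: firefly luciferase signal divided by Alamar Blue viability fluorescence both relative to DMSO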
LGR2 inh: inhibitors of bursicon-induced LGR2 CRE-luciferase signal, primary screen, cell-based, HEK293, CRE-luciferase reporter, bursicon stimulation; bursicon-stimulated, 4 h; inhibition, % at 9.99 µM; 380,000 compounds, 0.35% hits; AID 720647, 2013;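 active = drop in luminescence signal, shown as inhibition above about 50% in the replicate tests, limit read from the data, passing the limit was not always enough; inconclusive = probably only some replicates passing the limit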;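 also: agonist challenge used bursicon conditioned medium at about half maximal strength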
Xi reactivation: activators of inactive X chromosome reactivation, primary screen, imaging, XiGFP fibroblasts, GFP high-content imaging, set 2; XiGFP mouse fibroblasts, % GFP-positive cells imaging, 3 d; cells co-treated with 5-aza-dC sensitizer; scaled so ellipticine positive control = 100%; activation, % at 7.58 µM; 360,000 compounds, 0.055% hits; AID 743238, 2013;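 active = mean normalized replicate activation at least 10% and every replicate at or above 10%; inconclusive = only one of the two criteria met; inactive = mean below 10% and not all replicates reach 10%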;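 also: 0% = median of on-plate neutral control wells and 100% = ellipticine 6 µM median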
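assay system = SV40-immortalized XiGFP fibroblast cells, line 68-5-11 | buffer or medium = DMEM plus 5-aza-dC sensitizer | doses = single-point pinned compound dosing | times = 3-day compound exposure, then 15 min fixation at room temperature | benchmarks = positive control ellipticine, 6 µM final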
TROY signal inh: inhibitors of TROY-driven NF-kB signaling, primary screen, Q293 LMP1-TROYcd cells, NF-kB luciferase, uHTS; Q293 LMP1-TROYcd NF-kB luciferase reporter, 4 h; inhibition, % at 10 µM; 360,000 compounds, 0.98% hits;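 active = compounds whose plate-normalised and pattern-corrected inhibition of the luciferase reporter signal at the single screening dose is 50% or more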
TWEAK Fn14 block: inhibitors of TWEAK-Fn14 signaling, primary screen, luciferase reporter cells, uHTS; TWEAK-stimulated Fn14 reporter cells, luciferase luminescence, 8 h; inhibition, % at 10 µM; 360,000 compounds, 2% hits; in the data active = inhibition above about 50%
* = called active by the depositor; ? = inconclusive; . = no result shown; + = active, no number. Compounds with a hit are over-represented: about 2.3% of the library has one in this group of screens.

SMILES | FN deposit inh | EWS-Fli inh | LGR2 inh | Xi reactivation | TROY signal inh | TWEAK Fn14 block
N#CCSc1n[nH]c2nc3c(c(=O)n12)C1(CCCCC1)Cc1ccccc1-3 | -7 | 0 | -11 | 0 | 50* | -9
O=c1cc(C(F)(F)F)[nH]c2ccc(OC(F)(F)F)cc12 | 1 | 7 | . | 0 | 48 | -4
C[C@@H]1CN([C@@H](C)CO)S(=O)(=O)c2ccc(C#Cc3ccc(F)cc3)cc2O[C@@H]1CN(C)C(=O)CN(C)C | 6 | 10 | 7 | -1 | . | .
CC(C)CNC(=O)c1coc(=O)c(Br)c1 | + | . | . | . | 4 | 48
O=C(C1CCOCC1)N1C[C@H]2[C@@H](c3ccccc31)[C@H](CO)N2C(=O)c1ccccc1 | . | 0 | 5 | 0 | . | .
c1csc(CNc2ncnc3ccc(-c4ccoc4)cc23)c1 | -2 | -9 | 45 | 0 | 55* | 88*
CCN(CC)c1ccc2cc(-c3nc4ccccc4[nH]3)c(=O)oc2c1 | . | . | . | . | 73* | 88*
COc1cc(SC)ccc1C(=O)Nc1ccccn1 | -5 | 14 | 5 | 0 | -7 | 56*
Cc1ccc(-c2ccccc2[C@@H]2C[C@H]3CN(C)C(=O)[C@]34CCCN24)o1 | 1 | 7 | 3 | 0 | 7 | 6
O=C(Nc1nc(-c2cccs2)c(C(=O)C(F)(F)F)s1)c1ccco1 | 5 | 0 | -8 | 0 | 14 | -8
Cn1c(CCN2CCN(c3ccccn3)CC2)nc2cc(NC(=O)COc3ccc(Cl)cc3)ccc21 | 3 | . | 12 | 0 | 50* | 54*
CCN1C=CC(=C2C(=O)c3ccccc3C2=O)C=C1 | . | . | . | . | 68* | 101*
COc1ccccc1NC(=O)N[C@H]1CC[C@H](CCn2cc(-c3ccccc3OC)nn2)O[C@H]1CO | 4 | 14 | -12 | 7 | . | .
COc1cc2c(cc1OC)CN(c1ccc(C(F)(F)F)cn1)CC2 | -6 | . | 9 | 0 | -10 | 51*
Cc1cc(C)nc(SCCC(=O)Nc2ccccc2)n1 | . | 4 | -9 | . | 2 | -7
C[C@@H]1CN([C@@H](C)CO)C(=O)c2cc(NC(=O)c3ccncc3)ccc2O[C@H]1CN(C)Cc1ccc(Oc2ccccc2)cc1 | 10 | -4 | 0 | 0 | . | .
COc1ccc(C)cc1Nc1c2c(nc3ccccc13)CCC2 | 2 | 53* | -6 | 1 | 35 | 0
Cc1csc2ncnc(N3CCN(C(=S)Nc4ccc(F)cc4F)CC3)c12 | 4 | 9 | 42 | 0 | 90* | 54*
Nc1nnc(CCS(=O)(=O)c2cc(Cl)ccc2Cl)s1 | . | . | . | . | 2 | 3
c1coc(-c2nc(-c3ccco3)c(-c3ccco3)nc2-c2ccco2)c1 | 6 | . | 15 | . | 4 | 81*
Cc1ccc2[nH]c(-c3ccccc3)cc(=O)c2c1 | -14 | 58* | . | 0 | -31 | -5
CC(C)c1ccc(OCCCN2CCC(C(O)(c3ccccc3)c3ccccc3)CC2)cc1 | 13 | 33 | 103* | 0 | . | .
Cc1ccc(-c2[nH]nc3c2C(c2cccnc2)C(C#N)=C(N)O3)cc1 (stereo unspecified) | 0 | . | -12 | . | 19 | 1
COc1ccc(NC(=O)c2oc3ccc(S(=O)(=O)N4CCC5(CC4)OCCO5)cc3c2C)cc1 | . | . | 7 | . | 29 | 53*
c1ccc(CNc2nc(NCc3cccs3)nc3ccsc23)cc1 | 0 | 12 | 57* | 0 | 61* | 8
SMILES | FN deposit inh | EWS-Fli inh | LGR2 inh | Xi reactivation | TROY signal inh | TWEAK Fn14 block
CC(C)OCCCn1c(SCC(=O)N2CCc3ccccc32)nc2ccccc2c1=O | -4 | 2 | . | 0 | 24 | 91*
COc1ccc(/C=N\NC(=O)/C(=C\Nc2nccc(C)n2)NC(=O)c2ccccc2)cc1 | . | . | 10 | . | . | 71*
Cc1cc(CN(C)C(=O)c2cc(COc3ccc4ncccc4c3)on2)on1 | 1 | -1 | 12 | . | 1 | 27
OC[C@H]1[C@@H](c2ccccc2)C2(CN(Cc3nccs3)C2)N1Cc1ccncc1 | . | . | . | 0 | . | .
CCOC(=O)c1c(C)oc2c1c(C=NCc1ccccn1)c(O)c1ccccc12 | 13 | -21 | . | 0 | 33 | 29
COc1cccc(S(=O)(=O)N(C)C[C@@H]2OCc3cnnn3CCCC(=O)N([C@H](C)CO)C[C@H]2C)c1 | -12 | 4 | -3 | -1 | -8 | -4
Nc1nc2ccc(Cl)cc2cc1C(=O)NCCc1c[nH]c2ccccc12 | . | . | . | . | 21 | 52*
CCOC(=O)c1c(NC(=O)COc2cccc3c2CCN(C)C3=O)sc2c1CCC2 | -3 | -1 | 5 | 0 | 39 | 73*
O=C(C[C@H]1CC[C@H]2[C@@H](COC[C@@H](O)CN2Cc2nccs2)O1)NCc1ccc(F)cc1 | -20 | -9 | -4 | 0 | . | .
CCC(C)n1c(NC(=O)c2ccccc2)c(C#N)c2nc3ccccc3nc21 (stereo unspecified) | . | . | -7 | . | 58* | 42
CCCCN1C(=O)c2ccc(C(=O)Nc3ccc(C)c(S(=O)(=O)N(C)C)c3)cc2C1=O | -4 | . | ? | . | 55* | 91*
COc1ccc(NC(=O)N(C)C[C@@H]2Oc3c(NS(=O)(=O)c4ccc(OC)cc4)cccc3C(=O)N([C@H](C)CO)C[C@H]2C)cc1 | . | 4 | 10 | 0 | . | .
CCN1CCN(c2ncnc3scc(-c4ccc(OC)cc4)c23)CC1 | -10 | 0 | -11 | 0 | 10 | 91*
CCN(c1ccc(OC)cc1)c1ncnc2nc[nH]c12 | 4 | -17 | 16 | 0 | 38 | 59*
CC(=C/c1ccccc1)/C=N/n1c(-c2ccncc2)n[nH]c1=S | 3 | 0 | 17 | 0 | 52* | 78*
CCc1csc(N2[C@H](CO)[C@H](c3ccccc3)[C@@H]2CNCCOC)n1 | -3 | 0 | -3 | 0 | . | .
CC1CCC(C(C)C)C(OC(=O)C[n+]2cc(-c3ccc(Cl)cc3)n3c2CCC3)C1 (stereo unspecified) | 1 | 14 | 33 | 0 | 55* | 18
O=C(CCN1CCOCC1)NCC1COc2ccccc2O1 (stereo unspecified) | 0 | . | . | . | 2 | -3
Cn1c(=O)c(C#N)c(-c2ccc(F)cc2)c2cc(C(=O)c3cc(Cl)cc(Cl)c3O)cnc21 | -6 | 23 | 9 | ? | 67* | 57*

From PubChem
